# Assay results: ChEMBL document CHEMBL1150122, “A new cytotoxic epothilone from modified polyketide synthases heterologously expressed in Myxococcus xanthus” (J Nat Prod, 2002)
# Active and inactive are the calls of the source. The calls are words filed in the database; no cut-off is given here.
# Legend:
# CCRF-CEM [1] = experiment: Cytotoxicity against camptothecin-resistant human CCRF-CEM cells after 3 days by SRB assay; assay type: functional, cell-based; conditions: 72 h
# Procedure, shortened: (§1)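 Cells kept in RPMI 1640 with 10% FBS and 2 mM L-glutamine, 37 °C, 5% CO2. Trypsinized cells seeded at 5000–7500 per well; compound added 20 h later across 0.001–1000 nM in growth medium. After 3 days, fixed with 10% TCA (4 °C, 1 h), stained 0.2% SRB/1% acetic acid 20 min, dye extracted with 10 mM Tris base, absorbance read at 515 nm.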
# SF-268 = experiment: Cytotoxicity against human SF268 cells after 3 days by SRB assay; assay type: functional, cell-based; conditions: SF-268, 72 h; procedure, shortened: as §1
# Tubulin (Homo sapiens) = Tubulin (Homo sapiens) (UniProt P68371+Q9H4B7+P0DPH7+P68366+Q13509+Q71U36+P04350+Q3ZCM7+P07437+P68363+Q9BQE3+Q6PEY2+Q13885+Q9BVA1+Q9BUF5); experiment: […] in human MCF7 cells at 1 uM after 2 hrs by SDS-PAGE; assay type: cell-based
# Procedure, shortened: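 Confluent MCF-7 cells in 35 mm dishes treated with 1 μM compound for 0, 1 and 2 h at 37 °C. Lysates spun 18000g, 12 min, to separate soluble tubulin (supernatant) from polymerized tubulin (pellet).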
# MCF7 = experiment: Cytotoxicity against human MCF7 cells after 3 days by SRB assay; assay type: functional, cell-based; conditions: MCF7, 72 h; procedure, shortened: as §1
# NCI-H460 = experiment: Cytotoxicity against human NCI-H460 cells after 3 days by SRB assay; assay type: functional, cell-based; conditions: NCI-H460, 72 h; procedure, shortened: as §1
# CCRF-CEM [2] = experiment: Cytotoxicity against human CCRF-CEM cells after 3 days by SRB assay; assay type: functional, cell-based; conditions: 72 h; procedure, shortened: as §1
# HL-60 [3] = experiment: Cytotoxicity against human HL60 cells after 3 days by SRB assay; assay type: functional, cell-based; conditions: HL-60, 72 h; procedure, shortened: as §1
# NCI/ADR-RES = experiment: Cytotoxicity against human NCI/ADR-RES cells after 3 days by SRB assay; assay type: functional, cell-based; conditions: 72 h; procedure, shortened: as §1
# HL-60 [4] = experiment: Cytotoxicity against mitoxantrone-resistant human HL60 cells after 3 days by SRB assay; assay type: functional, cell-based; conditions: HL-60, 72 h; procedure, shortened: as §1
SMILES,IC50 (CCRF-CEM [1]) [nM],IC50 (SF-268) [nM],Activity (Tubulin (Homo sapiens)),IC50 (MCF7) [nM],IC50 (NCI-H460) [nM],IC50 (CCRF-CEM [2]) [nM],IC50 (HL-60 [3]) [nM],IC50 (NCI/ADR-RES) [nM],IC50 (HL-60 [4]) [nM]
CC1=C/C[C@@H](/C(C)=C/c2csc(C)n2)OC(=O)C[C@H](O)C(C)(C)C(=O)[C@H](C)[C@@H](O)[C@@H](C)C\C=C\1,11,40,Active,28,34,23,25,35,18
C/C1=C/C[C@@H](/C(C)=C/c2csc(C)n2)OC(=O)C[C@H](O)C(C)(C)C(=O)[C@H](C)[C@@H](O)[C@@H](C)CCC1 [EPOTHILONE D],15,14,–,8,8,22,8,30,10
